The text below walks through data of PubChem BioAssay.

A short description of test [1]: reduced viability of SK-BR-3 breast cancer cells – cell-based, 24 h, human, pilot screen (AID 572).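 Also: compound exposure lasted between 18 and 24 h rather than exactly 24 h; 100% = carrier-treated control wells.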 Conditions: SK-BR-3 viability, CellTiter-Glo luminescence, at 10 µM, stronger effect = lower value. On the technique in general: In ATP-based viability assays light output follows the ATP content of the culture.
Test [2] is described as follows: HUVEC growth inhibition – cell-based, human, primary screen (AID 575;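 active = viability at or below 30% in both replicate assays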;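 also: 100% = median of untreated cell wells with 0.1% DMSO on each plate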). As to conditions: HUVEC proliferation, CellTiter-Glo luminescence, 72 h; at 10 µM; stronger effect = lower value. An outline of the steps: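 system = HUVEC primary cells | amount = 1250 cells/well | buffer or medium = supplemented EBM, 2% fetal bovine serum | dosing = single-point 10 µM, DMSO 0.1% final | times = 72 h compound incubation | detection = CTG luminescence | read-out = % viability relative to median vehicle-well signal on each plate | control set = vehicle and MePR control wells | format = collagen-coated 384-well format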

The nature of test [3]: H69AR cell proliferation blockers – human, duplicate replicates, primary screen (AID 580;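 active = viability at or under a set limit in both replicates, limit being median viability minus 3 SD, cut at about 48% in these data, passing the limit was not always enough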;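 also: 100% = mean luminescence of untreated wells and 0% = no signal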). Conditions: H69AR lung tumor cells viability, ATP luminescence, 72 h; at 10 µM; stronger effect = lower value.
The nature of test [4]: MRP1 drug-resistance reversers in H69AR cells – cell-based, doxorubicin co-treatment, pilot screen (AID 601;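 active = viability loss from added drug above about 55%, and viability with drug at most 40%, in both replicates, limit read from the data, passing the limit was not always enough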). As to conditions: CellTiter-Glo, 72 h, at 10 µM; for differential viability (reversal): stronger effect = higher value.
Test [5] in a line: yeast transport mutant growth inhibition pilot in 384-well plates, post-Golgi transport modulator project (AID 636; in the data active = inhibition above about 31%). As to conditions: absorbance 615 nm, about 18 h, stronger effect = higher value.
The nature of test [6]: growth suppression of yeast trafficking mutant, preliminary HTS, modulators of trafficking downstream of Golgi apparatus project, 1536-format plate, OD 615 nm (AID 637; in the data active = inhibition above about 30%). As to conditions: yeast transport mutant growth, absorbance 615 nm, 18 h; stronger effect = higher value.
Where [7] appears, read: H69AR cells + 2 uM doxorubicin, measured here: viability with 2 uM doxorubicin, stronger effect = lower value.
Where [8] appears, read: H69AR cells, compound alone cytotoxicity.

Each structure is given as a SMILES string. Active and inactive are the calls of the source.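 The calls were made as follows, unless noted: active = viability at or below 10% of carrier control in both of two separate runs; inconclusive = viability at or below 10% in only one of the two runs; inactive = the rest.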

On to `CN1CCc2c(sc3c2c(=O)n(-c2cccc(Cl)c2)c2nncn32)C1`, for which the viability (in general, a read-out of living cells in per cent, often relative to untreated cells) in test [1] is 102% (inactive); in test [2], 84.5% (inactive); in test [3] it was 95.8% (inactive); in test [4] (setting [7]), 109%; in test [4] (setting [8]) it was 95.8%. In test [4] (H69AR cells + 2 uM doxorubicin), the differential viability (reversal) was -13.3% (inactive). The inhibition (commonly the drop in the measured response relative to a control, in per cent) in test [5] is -2.6% (inactive); in test [6], -5.41% (inactive).
For the molecule `O=C(O)Cc1ccccc1C(=O)O`, the viability in test [1] is 120% (inactive); in test [2] it was 92.2% (inactive); in test [3], 95.1% (inactive); in test [4] (setting [7]), 95.4%; in test [4] (setting [8]) it was 95.1%. Moreover, the differential viability (reversal) in test [4] (H69AR cells + 2 uM doxorubicin) is -0.3% (inactive). Further, the figures for the inhibition in test [5] and in test [6] were -6.85% (inactive) and 1.29% (inactive), respectively.
For `CC1CCCN(S(=O)(=O)c2ccc(C(=O)Nc3nnc(-c4ccccc4Cl)o3)cc2)C1` (configuration not stated), the viability in test [1] is 87% (inactive); in test [2] it was 11.1% (active); in test [3] it was 18.9% (active); in test [4] (setting [7]), 37.9%; in test [4] (setting [8]) it was 18.9%. Besides, the differential viability (reversal) in test [4] (H69AR cells + 2 uM doxorubicin) is -19% (inactive). The inhibition in test [5] was 11.6% (inactive); in test [6], 6.56% (inactive).
Take `CC1=C(C(=O)Nc2ccccc2C)C(c2ccc(C)o2)N2C(=O)CSC2=N1` (configuration not stated): the viability in test [1] was 105% (inactive); in test [2], 106% (inactive); in test [3] it was 96.4% (inactive); in test [4] (setting [7]) it was 88.2%; in test [4] (setting [8]) it was 96.4%. In test [4] (H69AR cells + 2 uM doxorubicin), the differential viability (reversal) is 8.25% (inactive). Also, the results for the inhibition in test [5] and in test [6] were -9.04% (inactive) and 2.26% (inactive), respectively.
As for `CCC1(C)Cc2c(sc3nc(SCC(=O)O)[nH]c(=O)c23)CO1` (configuration not stated), the viability in test [1] was 111% (inactive); in test [2] it was 107% (inactive); in test [3] it was 94.1% (inactive); in test [4] (setting [7]) it was 79.6%; in test [4] (setting [8]), 94.1%. Further, the differential viability (reversal) in test [4] (H69AR cells + 2 uM doxorubicin) was 14.5% (inactive). In addition, the figures for the inhibition in test [5] and in test [6] were -1.6% (inactive) and -10% (inactive), respectively.
For the molecule `Cc1ccc(NC(=O)CSC2=C(C#N)C(c3ccc4c(c3)OCO4)CC(=O)N2)cc1C` (configuration not stated), the viability in test [1] is 64% (inactive); in test [2], 92.9% (inactive); in test [3] it was 88.6% (inactive); in test [4] (setting [7]), 93.4%; in test [4] (setting [8]) it was 88.6%. Moreover, in test [4] (H69AR cells + 2 uM doxorubicin), the differential viability (reversal) was -4.82% (inactive). The inhibition in test [5] was 7.7% (inactive); in test [6] it was -2.55% (inactive).
Regarding `COC(=O)c1ccc2c(=O)n(CC3CCCO3)c(=S)[nH]c2c1` (configuration not stated), the viability in test [1] was 84% (inactive); in test [2] it was 106% (inactive); in test [3] it was 86.2% (inactive); in test [4] (setting [7]) it was 83.9%; in test [4] (setting [8]), 86.2%. The differential viability (reversal) in test [4] (H69AR cells + 2 uM doxorubicin) was 2.35% (inactive). The inhibition in test [5] was -8.36% (inactive); in test [6], 4.19% (inactive).
Regarding `CC(C(=O)NC(=O)NC1CCCCC1)N1CCN(c2ccccn2)CC1` (configuration not stated), the viability is 96% (inactive) in test [1]; 95.6% (inactive) in test [2]; 104% (inactive) in test [3]; 88.9% in test [4] (setting [7]); 104% in test [4] (setting [8]). Besides, the differential viability (reversal) in test [4] (H69AR cells + 2 uM doxorubicin) is 14.7% (inactive). Besides, the values for the inhibition in test [5] and in test [6] were -2.4% (inactive) and -3.27% (inactive), respectively.
Take `Cc1cccc(CC(=O)Nc2c3c(nn2-c2cccc(Cl)c2)CS(=O)C3)c1` (configuration not stated): the viability in test [1] was 104% (inactive); in test [2] it was 88.9% (inactive); in test [3], 85.2% (inactive); in test [4] (setting [7]), 96.1%; in test [4] (setting [8]), 85.2%. Further, the differential viability (reversal) in test [4] (H69AR cells + 2 uM doxorubicin) is -10.9% (inactive). For the same molecule, the results for the inhibition in test [5] and in test [6] were 1.3% (inactive) and -6.72% (inactive), respectively.
On to `O=C(CN1CCN(c2nc(-c3ccc(Cl)cc3)cs2)CC1)NCc1ccco1`, for which the viability in test [1] is 67% (inactive); in test [2], 95.6% (inactive); in test [3] it was 97.9% (inactive); in test [4] (setting [7]), 94.8%; in test [4] (setting [8]), 97.9%. Further, the differential viability (reversal) in test [4] (H69AR cells + 2 uM doxorubicin) is 3.06% (inactive). Moreover, the inhibition in test [5] was -5.07% (inactive); in test [6], -2.18% (inactive).
Consider `CCOC(=O)n1c(=O)oc2cc(S(=O)(=O)N3CCCCC3)ccc21`, for which the viability in test [1] is 97% (inactive); in test [2], 112% (inactive); in test [3] it was 90.2% (inactive); in test [4] (setting [7]), 90.8%; in test [4] (setting [8]), 90.2%. The differential viability (reversal) in test [4] (H69AR cells + 2 uM doxorubicin) was -0.62% (inactive). Moreover, the results for the inhibition in test [5] and in test [6] were -4.27% (inactive) and -2.91% (inactive), respectively.
Turning to `CCOc1nc(-c2ccncc2)nc2ccccc12`, the viability in test [1] was 100% (inactive); in test [2] it was 93.7% (inactive); in test [3] it was 92.6% (inactive); in test [4] (setting [7]), 92.1%; in test [4] (setting [8]) it was 92.6%. For the same molecule, the differential viability (reversal) in test [4] (H69AR cells + 2 uM doxorubicin) was 0.47% (inactive). The values for the inhibition in test [5] and in test [6] were -7.4% (inactive) and 9.35% (inactive), respectively.
`O=C(c1ccco1)N1CCN(CCCCN2C(=O)c3ccccc3C2=O)CC1`: the viability in test [1] is 102% (inactive); in test [2], 90.5% (inactive); in test [3], 79.9% (inactive); in test [4] (setting [7]), 92.2%; in test [4] (setting [8]), 79.9%. Moreover, the differential viability (reversal) in test [4] (H69AR cells + 2 uM doxorubicin) was -12.3% (inactive). The inhibition in test [5] is -1.04% (inactive); in test [6], 0.32% (inactive).
On to `Cc1cc(C(C)(C)C)cc(C)c1CC1=NCCN1`, for which the viability in test [1] is 120% (inactive); in test [2], 86.3% (inactive); in test [3], 89.9% (inactive); in test [4] (setting [7]), 82.3%; in test [4] (setting [8]), 89.9%. In addition, the differential viability (reversal) in test [4] (H69AR cells + 2 uM doxorubicin) is 7.59% (inactive). Moreover, the inhibition is -2.73% (inactive) in test [5] and -4.5% (inactive) in test [6].
Consider `CCc1ccccc1NC(=O)c1ccoc1C`, for which the viability in test [1] is 102% (inactive); in test [2], 107% (inactive); in test [3], 101% (inactive); in test [4] (setting [7]) it was 90.2%; in test [4] (setting [8]), 101%. The differential viability (reversal) in test [4] (H69AR cells + 2 uM doxorubicin) was 10.8% (inactive). Moreover, the figures for the inhibition in test [5] and in test [6] were 1.78% (inactive) and 4.19% (inactive), respectively.
On to `Cc1cnc(C(=O)Nc2nnc(C(C)C)s2)cn1`, for which the viability was 113% (inactive) in test [1]; 113% (inactive) in test [2]; 87.4% (inactive) in test [3]; 81.2% in test [4] (setting [7]); 87.4% in test [4] (setting [8]). For the same molecule, the differential viability (reversal) in test [4] (H69AR cells + 2 uM doxorubicin) was 6.11% (inactive). The inhibition in test [5] is -0.26% (inactive); in test [6] it was -1.97% (inactive).
Take `O=C1C2ON(c3ccc(Cl)cc3)C(c3ccco3)C2C(=O)N1c1ccccc1` (configuration not stated): the viability in test [1] was 116% (inactive); in test [2], 81.4% (inactive); in test [3], 100% (inactive); in test [4] (setting [7]), 91.2%; in test [4] (setting [8]) it was 100%. Further, in test [4] (H69AR cells + 2 uM doxorubicin), the differential viability (reversal) is 8.97% (inactive). The inhibition in test [5] was -2.6% (inactive); in test [6], -3.61% (inactive).
On to `Cc1nc2ccc(F)cc2cc1C(=O)NCC1CCCO1` (configuration not stated), for which the viability is 89% (inactive) in test [1]; 90.3% (inactive) in test [2]; 85.2% (inactive) in test [3]; 97.3% in test [4] (setting [7]); 85.2% in test [4] (setting [8]). Further, the differential viability (reversal) in test [4] (H69AR cells + 2 uM doxorubicin) is -12.1% (inactive). The inhibition in test [5] is -8.9% (inactive); in test [6], 3.27% (inactive).
Take `O=C(CCn1c(=O)oc2ccccc21)N1CCCCCC1`: the viability is 112% (inactive) in test [1]; 99% (inactive) in test [2]; 98.3% (inactive) in test [3]; 93.3% in test [4] (setting [7]); 98.3% in test [4] (setting [8]). Moreover, the differential viability (reversal) in test [4] (H69AR cells + 2 uM doxorubicin) was 5.09% (inactive). Further, the inhibition in test [5] is 0.95% (inactive); in test [6], -1.64% (inactive).
